Screens deposited in PubChem by The Scripps Research Institute Molecular Screening Center.
TRPML3 ag – agonists of human TRPML3 channel | HEK293 TRPML3-YFP, Fluo-8 calcium fluorescence; 100% = the carbachol control signal | Q8TDD5 | AID 1448 | 0.29% of 220,000 active | activation, % at 3 µM;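 active = activation above its plate's cutoff, the mean activation of the plate's test wells plus 3 SD, cut at about 12% in these data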;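 also: 0% = DMSO only wells and 100% = carbachol wells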
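Test system: HEK293 cells stably carrying human TRPML3-YFP; Doses: single dose, 3 µM final nominal compound, 0.3% DMSO final; Schedule: dye loading 1 h 37 °C then 30 min ambient, 125 s read; Technique: Fluo-8 calcium fluorescence; Benchmarks: high control carbachol 87 µM, low control DMSO.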
OXTR agonist – agonists of human oxytocin receptor | 0.32% of 320,000 active | CHO-OTR cells, Fluo-8 calcium fluorescence; normalized: DMSO 0%, oxytocin 100% | activation, % at 3 µM;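 active = activation above the mean of all tested compounds plus 3 SD, cutoff set per screening run, cut at about 20% in these data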;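 also: peak over basal fluorescence ratio from a 100 s FLIPR kinetic read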
V1R ag counter – counter-screen for oxytocin receptor agonists: human V1a receptor agonists; P37288; CHO-V1R cells, Fluo-8 calcium fluorescence, agonist mode; 0% DMSO, 100% 3 nM vasopressin; activation, % at 3 µM; 0.25% of 320,000 active; AID 2797;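 active = activation above the mean activation of all tested compounds plus 3 SD, per screening run, cut at about 20% in these data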;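 also: signal is peak over basal fluorescence ratio across a 100 second FLIPR read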
Target sequence (P37288 whole entry, looked up): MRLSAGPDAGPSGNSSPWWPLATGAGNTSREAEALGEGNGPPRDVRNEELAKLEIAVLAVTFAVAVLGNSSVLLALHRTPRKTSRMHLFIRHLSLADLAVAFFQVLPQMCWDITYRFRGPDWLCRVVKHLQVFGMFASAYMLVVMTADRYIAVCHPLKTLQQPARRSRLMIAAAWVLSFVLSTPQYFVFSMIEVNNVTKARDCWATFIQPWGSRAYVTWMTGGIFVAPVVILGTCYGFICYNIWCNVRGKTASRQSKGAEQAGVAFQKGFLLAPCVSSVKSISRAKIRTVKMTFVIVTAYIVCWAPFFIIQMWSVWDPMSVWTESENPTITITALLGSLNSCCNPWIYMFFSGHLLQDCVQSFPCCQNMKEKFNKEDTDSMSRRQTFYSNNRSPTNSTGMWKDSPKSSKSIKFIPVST
zfTRPN1 agonist – activates the zebrafish TRPN1 channel | AID 1424 | HEK293 zebrafish TRPN1-YFP, Fluo-8 calcium fluorescence; 100% = response to 87 µM carbachol | 0.18% of 220,000 active | activation, % at 3 µM;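 active = activation above its plate's cutoff, the mean activation of test wells on that plate plus 3 SD, cut at about 19% in these data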;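 also: 0% = DMSO alone and 100% = 87 µM carbachol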
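System: zebrafish TRPN1-YFP in HEK293 cells / Dosing: 3 µM single point / Timing: dye loading 1 h at 37 °C, then 30 min room temperature / Signal: Fluo-8 calcium fluorescence, excitation 470-495 nm, emission 515-575 nm / Read-out basis: percent activation from peak over basal fluorescence ratio, control-normalized / Control set: high carbachol 87 µM, low DMSO alone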
OXTR potentiate – human OXTR potentiation; activation, % at 3 µM; 0.061% of 320,000 active; CHO-OTR cells, Fluo-8 calcium fluorescence, potentiator mode; 0% = oxytocin EC15, 100% = EC100; AID 2445;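 active = activation above that plate's cutoff, the mean activation of tested compounds plus 3 SD, cut at about 6.6% in these data, passing the limit was not always enough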;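 also: 100% uses oxytocin at 75 nM as the full agonist control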
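test system = CHO-OTR cells, human receptor | compound = single-point 3.0 µM | schedule = 6 min compound pre-incubation at room temperature, 100 s kinetic read | signal = Fluo-8 no-wash calcium dye fluorescence, excitation 470-495 nm, emission 515-575 nm | repeats = single well per compound, singlicate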
OXTR ag confirm – human OXTR agonism, confirmation; CHO-OTR cells, Fluo-8 calcium fluorescence, agonist; 20% of 390 active; activation, % at 3 µM; shares compounds with OXTR agonist;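 active = mean activation above about 20% derived from the earlier single-dose screen, limit read from the data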;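 also: peak over minimum fluorescence ratio per well during a 100 second FLIPR read; 0% = DMSO alone and 100% = oxytocin high control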
V1aR counter 3x – counter-screen for oxytocin receptor agonists: V1a receptor agonists; AID 434991; activation, % at 3 µM; shares compounds with OXTR agonist; 10% of 390 active; CHO-V1R cells, Fluo-8 calcium fluorescence, agonist;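 active = mean activation over triplicate exceeds the hit threshold set in the earlier primary screen, cut at about 20% in these data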;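 also: peak over basal fluorescence ratio within a 100 second read; 0% = DMSO alone and 100% = 3 nM vasopressin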
Numbers without * were called inactive. This is a sample that favours compounds with a hit; in the whole collection about 0.58% have one here.

For COc1ccc(S(=O)(=O)N2CCCN(CCC(=O)Nc3cccc(C(F)(F)F)c3)CC2)cc1 the results were TRPML3 ag 2, OXTR agonist 22*, V1R ag counter 17, zfTRPN1 agonist 4, OXTR potentiate -12, OXTR ag confirm 8 and V1aR counter 3x 6.
`Nc1nc2ccccc2n1Cc1ccc(Cl)c(Cl)c1` gave OXTR agonist 25*, V1R ag counter 13, OXTR potentiate -24, OXTR ag confirm 6 and V1aR counter 3x 4.
COC(=O)C1=C(C)N(Cc2ccccc2)C(=NCc2cc(OC)c(OC)c(OC)c2)N[C@H]1c1cccc(F)c1 was read as OXTR agonist 21*, V1R ag counter 0, OXTR potentiate -8, OXTR ag confirm 2 and V1aR counter 3x 0.
For C[C@H](CO)NC(=O)[C@H](C)[C@@H]1C[C@@]1(C)[C@@H](NC(=O)OCc1ccccc1)c1ccccc1 the results were TRPML3 ag 0, OXTR agonist 0, V1R ag counter 0, zfTRPN1 agonist 0 and OXTR potentiate -9.
Cc1cc(S(=O)(=O)Nc2ccc(C(=O)NCC3(N4CCCCC4)CCCCC3)cc2)ccc1F was read as OXTR agonist 1, V1R ag counter 0 and OXTR potentiate 7.
Screening CCCCC(=O)NC(=S)NNC(=O)CCc1ccccc1 returned TRPML3 ag 1, OXTR agonist 1, V1R ag counter 0, zfTRPN1 agonist 4 and OXTR potentiate -1.
CCN1CCN(CC(=O)Nc2ccc(C(C)=O)cc2)CC1 was read as OXTR agonist 3, V1R ag counter 2 and OXTR potentiate -13.
For COc1ccc(CNC(=O)c2cccnc2Sc2ccc(Cl)cc2)cc1 the results were TRPML3 ag -1, OXTR agonist 22*, V1R ag counter 10, zfTRPN1 agonist 1, OXTR potentiate -10, OXTR ag confirm 5 and V1aR counter 3x 5.
Screening COc1ccc(CCNCC(O)Cn2c3ccccc3c3ccccc32)cc1OC (stereo not given) returned TRPML3 ag 4, OXTR agonist 23*, V1R ag counter 15, zfTRPN1 agonist 6, OXTR potentiate -11, OXTR ag confirm 24* and V1aR counter 3x 4.
`Cc1ccsc1/C=N/NC(=O)c1nnn(-c2nonc2N)c1C(C)C` gave OXTR agonist 22*, V1R ag counter 5, OXTR potentiate -14, OXTR ag confirm 0 and V1aR counter 3x 1.
Screening N#C/C(=C\c1ccc(N2CCOCC2)o1)C(=O)NC1CCCCC1 returned TRPML3 ag 5, OXTR agonist 14, V1R ag counter 15, zfTRPN1 agonist 8 and OXTR potentiate -8.
`CN(C)C(CNC(=O)c1cccc(S(=O)(=O)N2CC3(C)CC2CC(C)(C)C3)c1)c1ccco1` (stereo not given) gave TRPML3 ag 1, OXTR agonist 0, V1R ag counter 0, zfTRPN1 agonist 0 and OXTR potentiate -1.
For CCC(=O)Nc1cccc(NC(=S)NC(=O)Cc2ccccc2)c1 the results were TRPML3 ag 0, OXTR agonist 2, V1R ag counter 4, zfTRPN1 agonist 0 and OXTR potentiate -13.
Screening C=CCn1c(SCCCC)nc(O)cc1=O returned TRPML3 ag 0, OXTR agonist 33*, V1R ag counter 3, zfTRPN1 agonist 1, OXTR potentiate -9, OXTR ag confirm 1 and V1aR counter 3x 0.
`O=C1CC2(CCN(C(=O)c3ccccc3F)CC2)Oc2ccccc21` gave OXTR agonist 1, V1R ag counter 0 and OXTR potentiate -6.
Cc1cc(/C=C(\C#N)C(N)=O)c(C)n1-c1ccc(N2CCOCC2)c([N+](=O)[O-])c1 was read as TRPML3 ag 1, OXTR agonist 23*, V1R ag counter 11, zfTRPN1 agonist -1, OXTR potentiate -6, OXTR ag confirm 12 and V1aR counter 3x 19.
`O=c1c2cc(NC(=S)NCCCN3CCC(Cc4ccccc4)CC3)ccc2nc2n1CCCCC2` gave TRPML3 ag 5, OXTR agonist 20*, V1R ag counter 14, zfTRPN1 agonist 6, OXTR potentiate -27, OXTR ag confirm 16 and V1aR counter 3x 14.
Cc1cc(C)n2c(Nc3ccc4c(c3)OCCO4)c(-c3ccco3)nc2n1 was read as TRPML3 ag -1 and zfTRPN1 agonist -1.
Screening N#CCCn1nc(-c2ccccc2)cc1Nc1ccccc1NC(=O)C(F)(F)F returned TRPML3 ag 2, OXTR agonist 3, V1R ag counter 13, zfTRPN1 agonist 0 and OXTR potentiate -8.
Screening O=C(Nc1cccc(S(=O)(=O)NC2=NCCCCC2)c1)c1cc(-c2ccccc2)nc2ccccc12 returned TRPML3 ag 2, OXTR agonist 0, V1R ag counter 0, zfTRPN1 agonist 0 and OXTR potentiate -1.
Screening Cc1nc2ccccc2n2c(O)c(CC(=O)O)cc12 returned TRPML3 ag 1, OXTR agonist 24*, V1R ag counter 15, zfTRPN1 agonist 0, OXTR potentiate 2, OXTR ag confirm 1 and V1aR counter 3x 2.
`CC(=O)c1cccc(CN2CCN(C3CCCCC3)C(CCO)C2)c1` (stereo not given) gave TRPML3 ag 0, OXTR agonist 1, V1R ag counter 1, zfTRPN1 agonist 2 and OXTR potentiate -3.
For Cc1nn(C(C)C(=O)Nc2ccccc2Cl)c(=O)c2nn(-c3ccccc3)c(C)c12 (stereo not given) the results were OXTR agonist -1, V1R ag counter 1 and OXTR potentiate 0.
Screening Cc1ccccc1-n1sc2cc(F)ccc2c1=O returned TRPML3 ag 8, OXTR agonist 23*, V1R ag counter 16, zfTRPN1 agonist 12, OXTR potentiate -8, OXTR ag confirm 14 and V1aR counter 3x 15.
For COc1ccc(CCn2cnc(=O)c(C#N)c2C)cc1OC the results were TRPML3 ag 2, OXTR agonist 1, V1R ag counter 0, zfTRPN1 agonist 1 and OXTR potentiate -8.
O=C(/C=C/c1cccs1)Nc1ccc([N+](=O)[O-])cc1 was read as TRPML3 ag 1, OXTR agonist 1, V1R ag counter 3, zfTRPN1 agonist 9 and OXTR potentiate -13.
Screening Cc1ccc(OC(=O)c2ccc(Br)o2)cc1 returned TRPML3 ag -1, OXTR agonist 27*, V1R ag counter 15, zfTRPN1 agonist -1, OXTR potentiate -17, OXTR ag confirm 2 and V1aR counter 3x 9.
COC(=O)C1=C(C)N(Cc2ccccc2)C(=NCc2ccc(OC)cc2)N[C@H]1c1cccc(F)c1 was read as OXTR agonist 24*, V1R ag counter 20, OXTR potentiate -15, OXTR ag confirm 7 and V1aR counter 3x 2.
For O=C1N/C(=C/c2ccc(N3CCCC3)cc2)C(=O)N1c1ccccc1 the results were TRPML3 ag 0, OXTR agonist 2, V1R ag counter 4, zfTRPN1 agonist 0 and OXTR potentiate -3.
